Most compounds without a hit are left out; they make up all but 2.1% or so of the library.
Calpain2 inh – inhibitors of pig calpain II, primary screen, biochemical, fluorogenic peptide substrate, 1536-well. actives 0.37% (n = 220,000). purified calpain II, 30 min. AID 1236, 2008. inhibition, % at 16 µM;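 active = inhibition above about 50%, limit read from the data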
FAS-TE inh – FAS thioesterase domain inhibitors, primary screen, biochemical, fluorescence intensity, uHTS; Fatty acid synthase (Homo sapiens), P49327; recombinant FAS-TE, OMFH fluorogenic substrate, fluorescence endpoint; inhibition, % at 15 µM; actives 0.67% (n = 360,000); AID 602261, 2012;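 active = compounds whose normalised, plate-corrected inhibition of enzyme fluorescence in the single-dose primary screen is 50% or more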;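 note: 0% = DMSO with enzyme and 100% = substrate without enzyme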
RanGTP-Imp inh – inhibitors of RanGTP-importin-beta interaction, primary screen, biochemical, FRET, CFP-Ran, YFP-importin-beta, homogeneous. AID 2216, 2009. cell-free CFP-Ran/YFP-importin-beta FRET ratio. actives 1.1% (n = 300,000). inhibition, % (concentration not given with the values);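 active = more than half of the replicate wells show a fall in the fluorescence ratio signal beyond about 16%, limit read from the data, passing the limit was not always enough; inconclusive = exactly half of the replicate wells pass the set limit; inactive = fewer than half of replicates pass the limit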;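 note: 0% = DMSO wells and 100% = Ran loaded with GDP instead of GTP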
Runt-SMMHC FRET – inhibitors of RUNX1 Runt–CBFb-SMMHC binding, primary screen, biochemical, FRET, Cerulean-Runt, Venus-CBFb-SMMHC, uHTS; Runt-related transcription factor 1 (Homo sapiens) + Core-binding factor subunit beta …; Cerulean-Runt/Venus-CBFb-SMMHC FRET ratio 530/480, 1 h; inhibition, % at 20 µM; actives 0.74% (n = 220,000);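 active = mean inhibition across duplicate retests at 20 µM reaching about 50%, limit read from the data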;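 note: 0% = DMSO wells and 100% = wells with excess untagged CBFb-SMMHC; inhibitors lower the FRET ratio by blocking Runt binding to CBFb-SMMHC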
Runt-CBFb FRET – inhibitors of RUNX1 Runt–CBFb binding, primary screen, biochemical, FRET, Cerulean-Runt, Venus-CBFb, uHTS. Cerulean-Runt/Venus-CBFb FRET ratio 530/480, 1 h. inhibition, % at 20 µM. actives 0.46% (n = 220,000). AID 1496, 2009;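 active = inhibition over about 50% at 20 µM in the single-dose screen, limit read from the data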;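 note: 0% = DMSO wells and 100% = excess unlabeled CBFb competitor control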
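Assay system: Cerulean-Runt domain / Medium: Tris 50 mM pH 7.5, KCl, K2SO4, 0.01% BSA / Timing: protein complex preformed 1 h, compound exposure 1 h, room temperature, dark / Measured by: FRET, excitation 422 nm, emission at 530 and 480 nm / Evaluation: loss of energy transfer signal / Control set: 5 µM unlabeled CBFb as full-inhibition high control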
RUNX1 CBFb TR – inhibitors of RUNX1 Runt–CBFb binding, biochemical, TR-FRET; AID 1502, 2009; TR-FRET RUNX1 Runt domain-CBFb binding; shares compounds with Runt-CBFb FRET; inhibition, % at 20 µM; actives 20% (n = 480); in the data active = inhibition above about 40%
* hit, by the source's call; i = inactive; ? = inconclusive; · = no result given.

SMILES | Calpain2 inh | FAS-TE inh | RanGTP-Imp inh | Runt-SMMHC FRET | Runt-CBFb FRET | RUNX1 CBFb TR
CC1(C)CC(=O)c2c(oc3cc(O)c(O)cc23)C1 | -4 | -12 | 0 | 44 | 52* | 25
CCCn1nc(NC(=O)C2CCCO2)c2cc3cccc(C)c3nc21 (stereo unspecified) | 5 | 5 | 68* | 82* | 62* | 24
Cc1c(Nc2c3ccccc3nc3ccccc23)c(=O)n(-c2ccccc2)n1C | 17 | -3 | 56* | 29 | 114* | -4
Cc1ccc(C2C(C#N)=C(N)SC(N)=C2C#N)cc1 | 0 | -82 | · | 22 | 11 | ·
COc1ccc(-n2nnnc2Sc2ccc(S(=O)(=O)N3CCOCC3)cn2)cc1 | · | 10 | 1 | 35 | 57* | -39
Cc1ccc(-c2noc(CN3C(C)CCCC3C)n2)cc1 (stereo unspecified) | 7 | -2 | 9 | -8 | 84* | -41
Cc1cc(C)c2c(N)c(C(=O)Nc3nccs3)sc2n1 | -434 | -2 | 0 | 39 | 56* | 16
CC(C)NC(=O)c1cccc(Cn2cc(Cl)cn2)c1 | 0 | -7 | 4 | 2 | 54* | -8
COc1ccc2ccccc2c1C(O)c1nccn1C (stereo unspecified) | -41 | -106 | 0 | 115* | 55* | -2
O=C(Nc1ccccc1)c1cc([N+](=O)[O-])ccc1N1CCCCC1 | · | 47 | · | · | · | ·
O=C(O)C(=O)/C(=C\c1ccc(Cl)cc1)c1ccc2ccccc2n1 | -158 | -3 | -5 | 96* | 39 | ·
CCN(CC)c1ncnc2c1ncn2[C@H]1CN(Cc2ccccc2)C[C@@H](CO)O1 | · | -4 | · | · | · | ·
CCNC(=O)/C(C#N)=C/c1c(N2CC(C)OC(C)C2)nc2ccccn2c1=O (stereo unspecified) | -7 | -8 | 0 | 77* | 104* | ·
C/C(=N\NS(=O)(=O)c1ccc(C)c([N+](=O)[O-])c1)c1cc2ccccc2o1 | -12 | 11 | ? | -8 | -4 | ·
CC(=O)c1c(C)[nH]c(C(=O)NCc2ccc(F)cc2)c1C | 15 | -6 | -5 | 0 | -2 | ·
Cc1cccn2c(=O)c3cc(C#N)c(=N)n(Cc4ccncc4)c3nc12 | -49 | · | 74* | 130* | 70* | -4
Cn1cnc(S(=O)(=O)NC2CCN(Cc3ccccc3)CC2)c1 | · | -8 | -1 | · | · | ·
NS(=O)(=O)c1cc(C(=O)OCC(=O)Nc2ccc(N3CCCCC3)cc2)ccc1Cl | 8 | 1 | 3 | 1 | 81* | 17
CCOC1=C2CN(S(=O)(=O)c3ccc(Cl)cc3)[C@H](c3ccccc3)C[C@@H]2N(S(=O)(=O)c2ccc(C)cc2)[C@H](c2ccccc2)C1 | · | 19 | · | · | · | ·
O=c1cc(O)c2sc(Nc3cccc(C(F)(F)F)c3)nc2[nH]1 | -14 | -2 | -2 | 45 | 60* | 29
COc1cccc2[nH]c3c(Cl)ncnc3c12 | -457 | -12 | 3 | 2 | 52* | 28
CN1C=CC2=C(C#N)C(N)C(C#N)(C#N)C(c3ccccc3)C2C1 (stereo unspecified) | -57 | -13 | 40* | 62* | 71* | 32
COc1ccc(CNC(=O)C(C)OC(=O)CN2C(=O)COc3ccccc32)cc1 (stereo unspecified) | · | -6 | -2 | · | · | ·
COc1cc(/C=C(\C#N)c2nc3ccccc3[nH]2)cc(Br)c1OCc1ccc(F)cc1 | -112 | 1 | 5 | 106* | 54* | -7
O=C(Nc1ccc(Cl)c(-c2nc3ccccc3[nH]2)c1)c1ccc2c(c1)OCO2 | -8 | 13 | 0 | -5 | 65* | -121
SMILES | Calpain2 inh | FAS-TE inh | RanGTP-Imp inh | Runt-SMMHC FRET | Runt-CBFb FRET | RUNX1 CBFb TR
CCN1CCc2nc(NC(=O)C(c3ccccc3)c3ccccc3)sc2C1 | -128 | -17 | ? | 106* | 51* | -8
CN(C)c1ccc(/C=C(\NC(=O)c2ccccc2)C(=O)NCc2cccnc2)cc1 | · | -24 | 8 | · | · | ·
O=C(CCN1C(=O)C2CC=CCC2C1=O)Nc1cccc(Cl)c1 (stereo unspecified) | · | -8 | -1 | · | · | ·
COc1ccc(CNC(=O)[C@H](C)NC(=O)C2CCN(S(=O)(=O)c3ccc(F)cc3)CC2)cc1 | · | -5 | 2 | · | · | ·
O=C1C2Sc3[nH]c(=O)sc3C(c3cc([N+](=O)[O-])ccc3O)C2C(=O)N1c1ccccc1 (stereo unspecified) | -10 | -1 | -3 | -4 | 12 | ·
COC(=O)c1ccc(/C=N\N2CCN(c3ccccc3)CC2)cc1 | · | -1 | -2 | · | · | ·
CN1CCN(C(=O)OCCOCCOC(=O)N2CCN(C)CC2)CC1 | · | -6 | · | · | · | ·
Nc1cccnc1Sc1ccc([N+](=O)[O-])cn1 | 21 | 11 | 2 | 60 | 54* | -5
CN(CCC#N)C(=O)COC(=O)c1c2c(nc3ccccc13)/C(=C/c1ccco1)CC2 | -73 | -6 | -81 | · | 74* | 63*
COc1c(O)ccc(/C=C(\C#N)c2nc3ccccc3[nH]2)c1[N+](=O)[O-] | -6 | 4 | 20* | 100* | 74* | 0
O=C(NC1CCSc2ccccc21)c1ccc(C(F)(F)F)cc1 (stereo unspecified) | · | -3 | -1 | · | · | ·
O=C(NCCCn1ccnc1)c1ccc(OCC(F)(F)F)cc1 | · | -8 | -3 | · | · | ·
COc1cc(OC)c(C2CC(=O)N3CN(c4ccccc4)CSC3=C2C#N)cc1OC (stereo unspecified) | -35 | -6 | -149 | 111* | 80* | 25
O=C(c1ccccc1)c1ccccc1N1C(=O)C=CC1=O | -15 | 3 | 1 | 70* | 64* | 14
COc1cc(/C=C(\C#N)c2nc3ccccc3[nH]2)cc(Br)c1OCc1ccccc1 | -149 | 15 | 11 | -66 | -8 | ·
CCCCNc1c(-c2ccc(-c3ccc(OC)cc3)c(OC)c2)nc2ccccn12 | · | 29 | · | · | · | ·
Cc1noc(C)c1COc1ccccc1C(=O)NCCc1ccc(F)cc1 | · | -2 | · | · | · | ·
COc1ccccc1CCn1c(N)c(C#N)c2nc3ccccc3nc21 | i | 2 | 56* | 140* | 80* | 37
CC(=O)/C(=C/Nc1ccc(Oc2ccccc2)cc1)c1ccccc1 | 23 | 14 | 1 | -2 | -1 | ·
CC(C)C(NC(=O)Cc1ccccc1)C(=O)N1CCN(c2cccc(Cl)c2)CC1 (stereo unspecified) | · | 11 | · | · | · | ·
Cc1ccc(N2C(=O)C(Cl)=C(N3CCOCC3)C2=O)cc1Cl | 4 | 12 | 0 | 54* | 65* | 20
Cc1cccc([C@@H]2[C@@H]3C(=O)N(Cc4ccccc4)C(=O)[C@@H]3[C@]3(Cc4ccccc4)C(=O)N(c4ccccc4)C(=O)N23)c1 | · | 92* | 9 | · | · | ·
O=C1c2ccccc2-c2onc3ccc(N4CCCC4)c1c23 | 20 | -35 | -1 | -319 | -48 | ·
